Among the data in ChEMBL document CHEMBL1143935, “Synthesis and biological evaluation of novel dimiracetam derivatives useful for the treatment of neuropathic pain” (Bioorg Med Chem, 2008) are Activity values, retold here.

The source made the active and inactive calls.

Data set [1] concerns Rattus norvegicus. The experiment in a line: Antihyperalgesic activity in Sprague-Dawley rat assessed as lesioned paw pressure threshold at 30 ug/kg, icv after 30 mins. The format is functional. The method in brief: (§1)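 Sciatic nerve-ligated (chronic constriction injury, Bennett–Xie) male Sprague–Dawley rats, 150–200 g, dosed i.c.v.; saline served as vehicle. Paw withdrawal threshold (g) of the lesioned paw was read by analgesimeter before dosing and at 30, 45 and 60 min, max force 240 g. Baseline outliers (<40 g, >75 g) were excluded. Mean ± SEM of 8–14 rats; ANOVA with Fisher PLSD.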

Data set [2] relates to Rattus norvegicus. The experiment in a line: Antihyperalgesic activity in Sprague-Dawley rat assessed as lesioned paw pressure threshold at 30 ug/kg, icv after 45 mins. The format is functional. Summed up:
as §1

Data set [3] has as its system Rattus norvegicus. The experiment in a line: Antihyperalgesic activity in Sprague-Dawley rat assessed as lesioned paw pressure threshold at 30 ug/kg, icv after 60 mins. The format is functional. Summed up:
as §1

Data set [4] concerns Rattus norvegicus. Description: Analgesic activity against nerve injury-induced hyperalgesia in Sprague-Dawley rat assessed as increase in lesional paw pressure threshold at 30 mg/kg, po after 30 to 60 mins. Further details: dose 30 mg/kg. The format is functional, organism-based. Summed up: (§2)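 Male Sprague–Dawley rats (150–200 g) given a chronic constriction injury: loose ligatures on the right common sciatic nerve (Bennett–Xie), under chloral hydrate anaesthesia. Oral dosing. Analgesimeter paw pressure; withdrawal force in g recorded before and 30, 45, 60 min after dosing, cut-off 240 g. Rats below 40 g or above 75 g at baseline were excluded. Mean ± SEM, 6–11 rats; ANOVA with Fisher PLSD.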

The test system of data set [5] is Rattus norvegicus. Description: Analgesic activity against streptozotocin-induced hyperalgesia in Sprague-Dawley rat assessed as increase in paw mechanical threshold at 100 mg/kg, po. On the set-up: dose 100 mg/kg. Format: functional, organism-based. The method in brief:
(§3)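 Male Sprague–Dawley rats (150–200 g) were given streptozotocin 50 mg/kg ip and tested 21 days later. Oral dosing; paw pressure analgesimeter read as the force (g) at first struggling, before and at 30–60 min after dosing, cut-off 240 g. Rats below 40 g or above 75 g at baseline were excluded. Mean ± SEM, 9–10 rats; ANOVA with Fisher PLSD.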

Data set [6] relates to Rattus norvegicus. The experiment in a line: Antihyperalgesic activity in Sprague-Dawley rat assessed as lesioned paw pressure threshold at 10 ug/kg, icv after 30 mins. The format is functional. Summed up: as §1
Data set [7] deals with Rattus norvegicus. Description: Analgesic activity against streptozotocin-induced hyperalgesia in Sprague-Dawley rat assessed as increase in paw mechanical threshold at 50 mg/kg, po. Format: functional, organism-based. Further details: dose 50 mg/kg. Summed up: as §3
The subject of data set [8] is Rattus norvegicus. Description: Antihyperalgesic activity in Sprague-Dawley rat assessed as lesioned paw pressure threshold at 10 ug/kg, icv after 45 mins. The format is functional. Summed up:
as §1

Data set [9] concerns Rattus norvegicus. The experiment in a line: Analgesic activity against nerve injury-induced hyperalgesia in Sprague-Dawley rat assessed as increase in lesional paw pressure threshold at 10 mg/kg, po after 30 to 60 mins. The format is functional, organism-based. On the set-up: dose 10 mg/kg. The method in brief:
as §2

In data set [10] the test system is Rattus norvegicus. Description: Neurotoxicity in Sprague-Dawley rat assessed as behavioural impairment at 100 mg/kg, po by rotarod test. On the set-up: dose 100 mg/kg, route oral. Format: toxicity, organism-based. Conditions: in vivo. Summed up: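 Rotarod motor incoordination test in male Sprague–Dawley rats: animals walk against the rotating drum for 30 s, and the readout is the number of falls in 30 s.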
(In general: In the rotarod test animals must keep their balance on a rotating rod.)

For data set [11], the system named is Rattus norvegicus. Description: Antihyperalgesic activity in Sprague-Dawley rat assessed as lesioned paw pressure threshold at 10 ug/kg, icv after 60 mins. Format: functional. Summed up:
as §1

The test system of data set [12] is Rattus norvegicus. The experiment in a line: Antihyperalgesic activity in Sprague-Dawley rat assessed as lesioned paw pressure threshold at 500 ug/kg, icv after 60 mins. The format is functional. Summed up: (§4)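 Male Sprague–Dawley rats, 150–200 g, with right sciatic nerve chronic constriction injury (Bennett–Xie). Compound given i.c.v. and withdrawal threshold (g) on lesioned and contralateral paws measured with an analgesimeter before dosing and at 30, 45, 60 min. Pre-dose scores outside 40–75 g excluded; 240 g maximum force. 8–14 rats per group; ANOVA with Fisher's PLSD.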

Data set [13] concerns Rattus norvegicus. The experiment in a line: Antihyperalgesic activity in Sprague-Dawley rat assessed as lesioned paw pressure threshold at 500 ug/kg, icv after 30 mins. Format: functional. Summed up:
as §4

Data set [14] relates to Rattus norvegicus. Description: Antihyperalgesic activity in Sprague-Dawley rat assessed as lesioned paw pressure threshold at 500 ug/kg, icv after 45 mins. The format is functional. The method in brief: as §4
Data set [15] is filed under the species Rattus norvegicus. The experiment in a line: Analgesic activity against streptozotocin-induced hyperalgesia in Sprague-Dawley rat assessed as increase in paw mechanical threshold. Format: functional, organism-based. Summed up:
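Male Sprague–Dawley rats, 150–200 g, given streptozotocin 50 mg/kg ip and tested 21 days later; compound given orally at 30–100 mg/kg, with non-diabetic controls. Paw pressure analgesimeter recorded force (g) causing first struggle before and 30, 45, 60 min after dosing; 240 g cutoff. Means of 9–10 rats; ANOVA with Fisher's PLSD.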

The test system of data set [16] is Rattus norvegicus. The experiment in a line: Analgesic activity against nerve injury-induced hyperalgesia in Sprague-Dawley rat assessed as increase in lesional paw pressure threshold at 50 mg/kg, po after 30 to 60 mins. Format: functional, organism-based. Further details: dose 50 mg/kg. The method in brief: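 Male Sprague–Dawley rats, 150–200 g, with chronic constriction injury (loose ligatures on right common sciatic nerve, chloral hydrate anaesthesia); oral dosing. Paw pressure analgesimeter measured withdrawal/first-struggle force (g) on lesioned and contralateral paws before and 30, 45, 60 min after dosing. Pre-dose scores below 40 g or above 75 g excluded; 240 g cutoff. Means of 6–11 rats; ANOVA with Fisher's PLSD.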

For data set [17], the system named is Rattus norvegicus. Description: Antihyperalgesic activity in Sprague-Dawley rat assessed as lesioned paw pressure threshold at 100 ug/kg, icv after 45 mins. Format: functional. Summed up:
as §1

Data set [18] concerns Rattus norvegicus. Description: Antihyperalgesic activity in Sprague-Dawley rat assessed as lesioned paw pressure threshold at 100 ug/kg, icv after 60 mins. Format: functional. Summed up: as §1
Data set [19] deals with Rattus norvegicus. Description: Antihyperalgesic activity in Sprague-Dawley rat assessed as lesioned paw pressure threshold at 100 ug/kg, icv after 30 mins. Format: functional. The method in brief: as §1

With `Cc1ccccc1N1C(=O)CN2C(=O)CCC21` (stereo not drawn), the Activity in the data set with Rattus norvegicus [1] was determined as 46.7 g; in the data set on Rattus norvegicus [2], 55.3 g; in the data set with Rattus norvegicus [3], 54.8 g.
`Cc1cccc(C)c1NC(=O)CN1CCCC1=O` [NEFIRACETAM]: the Activity stood at 46.7 g in the data set on Rattus norvegicus [1], 49.5 g in the data set with Rattus norvegicus [2] and 47.6 g in the data set on Rattus norvegicus [3].
With `CC(C)c1cccc(N2C(=O)CN3C(=O)CCC32)c1` (stereo not drawn), the Activity in the data set with Rattus norvegicus [1] was determined as 48.5 g; in the data set with Rattus norvegicus [2] it was 43.7 g; in the data set with Rattus norvegicus [3] it was 42.5 g.
Regarding `Cc1ccc(N2C(=O)CN3C(=O)CCC32)cc1` (stereo not drawn), the result in the data set with Rattus norvegicus [4], in the data set on Rattus norvegicus [5] and with Rattus norvegicus [7] was Active. The Activity in the data set on Rattus norvegicus [6] was 54 g; in the data set with Rattus norvegicus [8] it was 57.4 g; with Rattus norvegicus [10] it was “Non-toxic”; with Rattus norvegicus [11], 45.4 g. Also, the outcome in the data set with Rattus norvegicus [9] was inactive.
`Cc1cccc(N2C(=O)CN3C(=O)CCC32)c1` (stereo not drawn): the Activity came out at 59.3 g in the data set with Rattus norvegicus [6], 63.4 g with Rattus norvegicus [8] and 51.2 g with Rattus norvegicus [11].
Turning to `NCC1(CC(=O)O)CCCCC1` [GABAPENTIN], the Activity with Rattus norvegicus [1] turned out to be 46.3 g; in the data set with Rattus norvegicus [2], 43.5 g; with Rattus norvegicus [3], 46.1 g.
As for `O=C1CCC2N1CC(=O)N2c1ccccc1` (stereo not drawn), the results for the Activity in the data set with Rattus norvegicus [1], with Rattus norvegicus [2] and in the data set with Rattus norvegicus [3] were 51.7 g, 52.7 g and 53.3 g, respectively.
For `CC[C@@H](C(N)=O)N1CCCC1=O` [LEVETIRACETAM], the Activity is 49.3 with Rattus norvegicus [12], 51.8 with Rattus norvegicus [13] and 52.1 in the data set on Rattus norvegicus [14].
As for `N#Cc1ccc(N2C(=O)CN3C(=O)CCC32)cc1` (stereo not drawn), the Activity result is “Dose-dependent effect” in the data set filed under Rattus norvegicus [15], 59.4 g in the data set on Rattus norvegicus [6], 55.3 g in the data set on Rattus norvegicus [8] and 58.2 g with Rattus norvegicus [11]. For the same molecule, the outcome in the data set with Rattus norvegicus [16] was Active.
Consider `N#Cc1cccc(N2C(=O)CN3C(=O)CCC32)c1` (stereo not drawn), for which the Activity result was “Dose-dependent effect” in the data set listed under Rattus norvegicus [15]; 49.7 g in the data set with Rattus norvegicus [1]; “Non-toxic” in the data set with Rattus norvegicus [10]; 55.4 g in the data set with Rattus norvegicus [2]; 46.8 g with Rattus norvegicus [3]. Moreover, in the data set with Rattus norvegicus [16], the outcome was Active.
As for `O=C1CN2C(=O)CCC2N1` (stereo not drawn) [DIMIRACETAM], the Activity was determined as 42.8 g with Rattus norvegicus [17], 39.2 g with Rattus norvegicus [18] and 41 g in the data set on Rattus norvegicus [19].
